# Test results: PubChem BioAssay AID1800 (The Scripps Research Institute Molecular Screening Center, 2009)
# The campaign covered roughly 290,000 compounds. About 1,600 (0.55%) were called active.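 How the source made its calls: active means inhibition above the mean of all tested compounds plus 3 SD, set per campaign (cut at about 35% in these data); inactive means the rest.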 Only a selection was taken, and actives are over-represented in it overall.
# Tested on: Hepatitis C virus NS3 helicase
# Test: inhibitors of HCV NS3 helicase, primary screen, biochemical, Cy5 molecular beacon fluorescence (AID 1800);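 further: 0% = DMSO wells and 100% = thioflavine S control wells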
# Conditions: NS3 helicase DNA unwinding, at 10.9 µM, stronger effect = higher value
# In short: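 System: HCV NS3 helicase fragment; control set: DMSO and thioflavine S; technique: Cy5 fluorescence at 0 and 60 min, beacon hairpin quenching; reagent: beacon DNA duplex substrate plus ATP; replicates: singlicate; schedule: 1 h reaction at 25 °C, ATP-initiated; medium: MOPS buffer pH 6.5 with MgCl2, DTT, Tween20, BSA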
row,SMILES,inhibition
1,N#C/C=C(/c1ccc(F)cc1)N1CCOCC1,40.5% (active)
2,Cc1ccc(S(=O)(=O)NCCSc2ccccc2)cc1[N+](=O)[O-],-4.6% (inactive)
3,CCc1nnc(NC(=O)/C=C/c2ccc(C)o2)s1,8.82% (inactive)
4,CC(=O)N1c2ccc(S(=O)(=O)N3CCCC(C(=O)Nc4ccc(C)cc4C)C3)cc2CC1C (stereo unspecified),-18.4% (inactive)
5,COc1cc(-c2nn3c(-c4cccc(C)c4)nnc3s2)cc(OC)c1OC,12.9% (inactive)
6,COc1ccc(C)cc1NC(=O)NCCCCc1ccccc1,2.02% (inactive)
7,Cc1cccc(N(C)C(=O)c2cc(S(=O)(=O)N3CCCCC3)c[nH]2)c1,-16.4% (inactive)
8,COc1ccc(C(=O)Nc2ccccc2C(=O)NCc2ccco2)cc1,-9.8% (inactive)
9,Cc1cccc(N=C2NC(=O)/C(=C/c3cn(C)c4ccccc34)S2)c1,-2.21% (inactive)
10,COc1ccc(NC(=O)CCC(=O)Nc2cc(OC)c(NC(=O)c3ccco3)cc2OC)c(OC)c1,7.66% (inactive)
11,COc1cc(C2CC(=O)N3CN(Cc4ccccc4)CSC3=C2C#N)ccc1OCc1ccccc1 (stereo unspecified),52.1% (active)
12,CCOC(=O)C1=C(O)/C(=C/c2cc(C)n(-c3ccccc3)c2C)N=C1C,46.3% (active)
13,O=C(C[C@H]1C(=O)N(c2ccc(F)c(F)c2)C[C@@H]1Cc1ccccc1)Nc1ccccc1,-4.71% (inactive)
14,COc1ccc(N(C(=O)c2snc(C(N)=O)c2N)C(C(=O)NC2CCCC2)c2ccc(C)o2)c(OC)c1 (stereo unspecified),-6.52% (inactive)
15,CC(OC(=O)c1ccccc1N1C(=O)C2C3CCC(C3)C2C1=O)C(=O)c1ccccc1 (stereo unspecified),1.1% (inactive)
16,O=C(N/N=C/c1ccc([N+](=O)[O-])o1)c1cn(-c2ccccc2)nc1-c1ccc(F)cc1,37% (active)
17,COc1ccc(NC(=O)CSc2ccc(-c3ccco3)nn2)c(OC)c1,36.8% (active)
18,COCCN1CCn2c(nc3cc(NS(C)(=O)=O)ccc32)C1,-2.65% (inactive)
19,Cc1ccc(-n2nc3c(=O)n(C(C)C(=O)NCc4ccc5c(c4)OCO5)nc(C)c3c2C)cc1 (stereo unspecified),4.33% (inactive)

row,SMILES,inhibition
1,O=C1c2ccccc2S(=O)(=O)N1Cc1c(F)cccc1Cl,0.54% (inactive)
2,CCOc1ccc2sc(NS(=O)(=O)c3ccc(N)cc3)nc2c1,-15.8% (inactive)
3,O=C(CSc1nnc(Nc2ccccc2)s1)Nc1cccnc1Cl,4.07% (inactive)
4,CC(=O)N1c2ccc(S(=O)(=O)N(C)CC(=O)N(C)Cc3ccccc3)cc2CC1C (stereo unspecified),-2.38% (inactive)
5,O=C(COc1ccc2c(c1)CCC2)N1CCN(c2ccc(F)cc2)CC1,-11.2% (inactive)
6,CN1C(=O)/C(=C\c2ccc(-c3ccccc3)o2)SC1=S,23.6% (inactive)
7,Cc1ccc(Nc2nnc(SCC(=O)c3cc4ccccc4o3)s2)cc1C,13.9% (inactive)
8,COC(=O)c1ccccc1NC(=O)C1CCN(C(=O)N2CCOc3ccccc32)CC1,-12.1% (inactive)
9,CCOC(=O)c1c(-c2ccccc2)oc2cc(Br)c(O)c(C=O)c12,63.8% (active)
10,COc1ccc(Cl)cc1NC(=O)CN(C)C(=O)CCCc1c[nH]c2ccccc12,-11.3% (inactive)
11,CCCCn1c(O)c(N=NC(=O)Cn2c(C(F)(F)F)nc3ccccc32)c2ccccc21,0.68% (inactive)
12,Brc1ccc(CSc2ccc(-c3ccco3)nn2)cc1,3.25% (inactive)
13,O=C(Oc1ccc([N+](=O)[O-])cc1)c1ccc(Cl)c(S(=O)(=O)N2CCCCC2)c1,7.15% (inactive)
14,COC(=O)C1=C(C)N(C(C)c2ccccc2)C(=O)/C1=C\c1ccco1 (stereo unspecified),20.9% (inactive)
15,COc1cccc(CNC(=O)c2cccnc2Sc2ccc(Cl)cc2)c1,-6.66% (inactive)
16,CC(=O)NN1C(=O)c2ccccc2NC1c1ccccc1 (stereo unspecified),-4.55% (inactive)
17,Cc1ccc(S(=O)(=O)N2CCN(C)CC2)cc1C(=O)NC1CCCCC1,0.44% (inactive)
18,CNS(=O)(=O)c1cccc(C(=O)NC2CCCc3ccccc32)c1 (stereo unspecified),37% (active)
19,CN1CCN(/N=C/c2ccc(-c3ccc([N+](=O)[O-])cc3)o2)CC1,-1.77% (inactive)

row,SMILES,inhibition
1,CC(C)(COC(=O)Nc1ccccc1)COC(=O)Nc1ccccc1,-7.99% (inactive)
2,COc1cc(NS(=O)(=O)c2ccc(NC(=S)NC(=O)c3ccccc3)cc2)nc(OC)n1,11% (inactive)
3,CC(Oc1ccccc1)C(=O)Nc1oc(-c2ccco2)c(-c2ccco2)c1C#N (stereo unspecified),52.5% (active)
4,Cc1ccc(OCC(=O)Nc2nnc(-c3ccco3)s2)cc1,13.6% (inactive)
5,Cc1cc(C)c2nc(-c3ccco3)cc(C(=O)O)c2c1,37.2% (active)
6,Cc1cccc(OCC(=O)NCCCNC(=O)c2ccccn2)c1,4.84% (inactive)
7,COc1ccc(NC(=O)CN2C(=O)CSc3ccc(S(=O)(=O)N4CCC(C)CC4)cc32)cc1,-2.68% (inactive)
8,O=C(CCc1ccccc1F)N1CCN(c2ccccc2)CC1,8.51% (inactive)
9,CN(CC1CCCO1)S(=O)(=O)c1ccc(C(=O)Nc2ccc([N+](=O)[O-])cc2)cc1 (stereo unspecified),-4.51% (inactive)
10,Cc1cc(C)c2oc(C(=O)Nc3ccc(S(=O)(=O)Nc4nccc(C)n4)cc3)cc(=O)c2c1,-10.1% (inactive)
11,CNS(=O)(=O)c1cccc(C(=O)NCC2CCCCC2)c1,-9.16% (inactive)
12,COc1ccc(/C=C(\NC(=O)c2ccc(OCC(C)C)cc2)C(=O)OCc2ccco2)cc1,43.7% (active)
13,COC(OC)c1ccnc(SCc2ccccc2Cl)n1,-11.3% (inactive)
14,COCCNC(=O)Nc1ccc2nc(-c3ccco3)c(-c3ccco3)nc2c1,42.2% (active)
15,COc1cccc(C2Nc3cccc4cccc(c34)N2)c1,-11.8% (inactive)
16,CC(C)c1ccc(Nc2nnc(SCC(=O)c3nnc(-c4ccccc4)o3)s2)cc1,42.3% (active)
17,COc1cccc(NCCC(=O)c2cccc([N+](=O)[O-])c2)c1,2.63% (inactive)
18,O=C(O)c1ccc(/C=N/Nc2nc(N3CCCCC3)nc(N3CCCCC3)n2)cc1,3.13% (inactive)
